# From ChEMBL document CHEMBL3351319, “Synthesis, biological evaluation and 3D-QSAR study of novel 4,5-dihydro-1H-pyrazole thiazole derivatives as BRAF(V⁶⁰⁰E) inhibitors” (Bioorg Med Chem, 2015)
# Columns and labels:
# [1] = Antiproliferative activity against human WM266.4 cells after 48 hrs by MTT assay; type: functional, cell-based; conditions: WM 266-4, 48 h
# Method in brief: (§1)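 Cells grown to log phase in RPMI 1640 with 10% FBS, seeded at 2 × 10^4 cells/mL and left 24 h at 37 °C, 5% CO2. Compounds added at pre-set concentrations, sorafenib as positive control, 48 h exposure. MTT (2.5 mg/mL in PBS) added for 4 h, then SDS-isobutanol-HCl extraction overnight at 37 °C. OD read at 570 nm. Three replicate wells per concentration, each assay run at least three times.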
# MCF7 [2] = experiment: Antiproliferative activity against human MCF7 cells after 48 hrs by MTT assay; type: functional, cell-based; conditions: MCF7, 48 h; method in brief: as §1
# [3] = Inhibition of full-length GST-tagged mouse BRAF V600E mutant using MEK1 as substrate preincubated for 1 hr
# Method in brief: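 Mouse full-length GST-tagged BRAF V600E (7.5 ng) pre-incubated 1 h at room temperature with compound in assay dilution buffer. Reaction started by adding 200 ng His-tagged full-length human MEK1, 200 µM ATP (0.8 µCi hot ATP) and 30 mM MgCl2, then run 25 min at room temperature. Quenched with LDS buffer and heated 5 min at 70 °C. Products separated on 4-12% gel, which was dried and read on a phosphor screen. No-enzyme and no-inhibitor controls included, triplicate.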
# MCF7 [4] = experiment: Induction of apoptosis in human MCF7 cells assessed as late apoptotic cells at 1 uM after 48 hrs using annexin V-FITC/PI by flow cytometry (reference value: 5.12 %); type: functional
# MCF7 [5] = experiment: Induction of apoptosis in human MCF7 cells assessed as viable cells at 1 uM after 48 hrs using annexin V-FITC/PI by flow cytometry (reference value: 91.07 %); type: functional; conditions: MCF7, 48 h, read-out: Activity
# WM 266-4 [6] = experiment: Induction of apoptosis in human WM266.4 cells assessed as necrotic cells at 3 uM after 48 hrs using annexin V-FITC/PI by flow cytometry (reference value: 1.26 %); type: functional
# MCF7 [7] = experiment: Induction of apoptosis in human MCF7 cells assessed as early apoptotic cells at 1 uM after 48 hrs using annexin V-FITC/PI by flow cytometry (reference value: 3.52 %); type: functional
# MCF7 [8] = experiment: Induction of apoptosis in human MCF7 cells assessed as necrotic cells at 1 uM after 48 hrs using annexin V-FITC/PI by flow cytometry (reference value: 0.29 %); type: functional
# WM 266-4 [9] = experiment: Induction of apoptosis in human WM266.4 cells assessed as necrotic cells at 1 uM after 48 hrs using annexin V-FITC/PI by flow cytometry (reference value: 1.26 %); type: functional
# WM 266-4 [10] = experiment: Induction of apoptosis in human WM266.4 cells assessed as early apoptotic cells at 1 uM after 48 hrs using annexin V-FITC/PI by flow cytometry (reference value: 5.79 %); type: functional
# MCF7 [11] = experiment: Induction of apoptosis in human MCF7 cells assessed as necrotic cells at 3 uM after 48 hrs using annexin V-FITC/PI by flow cytometry (reference value: 0.29 %); type: functional
# MCF7 [12] = experiment: Induction of apoptosis in human MCF7 cells assessed as early apoptotic cells at 3 uM after 48 hrs using annexin V-FITC/PI by flow cytometry (reference value: 3.52 %); type: functional
# WM 266-4 [13] = experiment: Induction of apoptosis in human WM266.4 cells assessed as viable cells at 3 uM after 48 hrs using annexin V-FITC/PI by flow cytometry (reference value: 86.39 %); type: functional; conditions: WM 266-4, 48 h, read-out: Activity
# WM 266-4 [14] = experiment: Induction of apoptosis in human WM266.4 cells assessed as viable cells at 1 uM after 48 hrs using annexin V-FITC/PI by flow cytometry (reference value: 86.39 %); type: functional; conditions: WM 266-4, 48 h, read-out: Activity
# WM 266-4 [15] = experiment: Induction of apoptosis in human WM266.4 cells assessed as late apoptotic cells at 1 uM after 48 hrs using annexin V-FITC/PI by flow cytometry (reference value: 6.56 %); type: functional
# WM 266-4 [16] = experiment: Induction of apoptosis in human WM266.4 cells assessed as late apoptotic cells at 3 uM after 48 hrs using annexin V-FITC/PI by flow cytometry (reference value: 6.56 %); type: functional
# MCF7 [17] = experiment: Induction of apoptosis in human MCF7 cells assessed as viable cells at 3 uM after 48 hrs using annexin V-FITC/PI by flow cytometry (reference value: 91.07 %); type: functional; conditions: MCF7, 48 h, read-out: Activity
# WM 266-4 [18] = experiment: Induction of apoptosis in human WM266.4 cells assessed as early apoptotic cells at 3 uM after 48 hrs using annexin V-FITC/PI by flow cytometry (reference value: 5.79 %); type: functional
# MCF7 [19] = experiment: Induction of apoptosis in human MCF7 cells assessed as late apoptotic cells at 3 uM after 48 hrs using annexin V-FITC/PI by flow cytometry (reference value: 5.12 %); type: functional
Compound,IC50 (MCF7 [2]) [µM],IC50 [3] [µM],IC50 [1] [µM],other results
COc1ccc(-c2csc(N3N=C(c4ccc(F)cc4)CC3c3cccs3)n2)cc1 (centres undefined),14.2,5.12,4.42,–
COc1ccc(-c2csc(N3N=C(c4ccc(Br)cc4)CC3c3cccs3)n2)cc1 (centres undefined),0.68,0.08,2.01,–
COc1ccc(-c2csc(N3N=C(c4ccc(C)cc4)CC3c3cccs3)n2)cc1 (centres undefined),4.77,0.11,3.77,–
COc1ccc(C2=NN(c3nc(-c4ccc(OC)cc4)cs3)C(c3cccs3)C2)cc1 (centres undefined),16.2,5.23,31.6,–
COc1ccc(C2=NN(c3nc(-c4ccc(Br)cc4)cs3)C(c3cccs3)C2)cc1 (centres undefined),21.2,4.01,5.87,–
COc1ccc(C2=NN(c3nc(-c4ccc(C(F)(F)F)cc4)cs3)C(c3cccs3)C2)cc1 (centres undefined),45.7,10.9,8.11,–
Fc1ccc(C2=NN(c3nc(-c4ccc(Br)cc4)cs3)C(c3cccs3)C2)cc1 (centres undefined),8.28,1.86,0.22,–
Fc1ccc(C2=NN(c3nc(-c4ccc(C(F)(F)F)cc4)cs3)C(c3cccs3)C2)cc1 (centres undefined),1.33,1.01,5.12,–
Cc1ccc(C2=NN(c3nc(-c4ccc(Br)cc4)cs3)C(c3cccs3)C2)cc1 (centres undefined),2.01,0.56,18.4,–
Cc1ccc(C2=NN(c3nc(-c4ccc(C(F)(F)F)cc4)cs3)C(c3cccs3)C2)cc1 (centres undefined),31.5,6.18,2.11,–
Brc1ccc(C2=NN(c3nc(-c4ccc(Br)cc4)cs3)C(c3cccs3)C2)cc1 (centres undefined),28.3,8.87,13,–
FC(F)(F)c1ccc(-c2csc(N3N=C(c4ccc(Br)cc4)CC3c3cccs3)n2)cc1 (centres undefined),7.81,2.09,27.4,–
CNC(=O)c1cc(Oc2ccc(NC(=O)Nc3ccc(Cl)c(C(F)(F)F)c3)cc2)ccn1 [SORAFENIB],0.19,0.03,0.06,–

# Now from value to molecule, other results behind:
IC50 (MCF7 [2]) [µM],IC50 [3] [µM],Compound,IC50 [1] [µM],other results
2.34,0.67,Fc1ccc(C2=NN(c3nc(-c4ccccc4)cs3)C(c3cccs3)C2)cc1 (centres undefined),0.17,–
6.79,2.19,Brc1ccc(C2=NN(c3nc(-c4ccccc4)cs3)C(c3cccs3)C2)cc1 (centres undefined),1.87,–
18.6,3.88,Cc1ccc(C2=NN(c3nc(-c4ccccc4)cs3)C(c3cccs3)C2)cc1 (centres undefined),7.52,–
9.01,1.11,COc1ccc(C2=NN(c3nc(-c4ccccc4)cs3)C(c3cccs3)C2)cc1 (centres undefined),2.12,–
14.7,4.78,Clc1ccc(C2=NN(c3nc(-c4ccc(Br)cc4)cs3)C(c3cccs3)C2)cc1 (centres undefined),1.45,–
0.19,0.09,Clc1ccc(C2=NN(c3nc(-c4ccccc4)cs3)C(c3cccs3)C2)cc1 (centres undefined),2.19,–
2.48,0.19,COc1ccc(-c2csc(N3N=C(c4ccc(Cl)cc4)CC3c3cccs3)n2)cc1 (centres undefined),1.31,–
0.16,0.05,FC(F)(F)c1ccc(-c2csc(N3N=C(c4ccc(Cl)cc4)CC3c3cccs3)n2)cc1 (centres undefined),0.12,Activity (MCF7 [4]): 27.25%; viability at 1 µM (MCF7 [5]): 32.4%; Activity (WM 266-4 [6]): 3.54%; Activity (MCF7 [7]): 39.15%; Activity (MCF7 [8]): 1.2%; Activity (WM 266-4 [9]): 0.09%; Activity (WM 266-4 [10]): 14.13%; Activity (MCF7 [11]): 3.54%; Activity (MCF7 [12]): 43.69%; viability at 3 µM (WM 266-4 [13]): 11%; viability at 1 µM (WM 266-4 [14]): 68.2%; Activity (WM 266-4 [15]): 17.54%; Activity (WM 266-4 [16]): 38.25%; viability at 3 µM (MCF7 [17]): 19.8%; Activity (WM 266-4 [18]): 47.19%; Activity (MCF7 [19]): 33.01%
